Assay results as given in ChEMBL document CHEMBL1148673, “Peptidomimetic C5a receptor antagonists with hydrophobic substitutions at the C-terminus: increased receptor specificity and in vivo activity” (Bioorg Med Chem Lett, 2006).
Residues, ends and D or L forms follow the SMILES beside them.

Legend:
[1] = biological target: T1, C5a anaphylatoxin chemotactic receptor 1 (Homo sapiens, UniProt P21730); experiment: Antagonist activity at human C5aR in CD88 transfected RBL cells assessed as inhibition of C5a-induced glucosaminidase release; format: functional, cell-based
T1 sequence (P21730 whole entry): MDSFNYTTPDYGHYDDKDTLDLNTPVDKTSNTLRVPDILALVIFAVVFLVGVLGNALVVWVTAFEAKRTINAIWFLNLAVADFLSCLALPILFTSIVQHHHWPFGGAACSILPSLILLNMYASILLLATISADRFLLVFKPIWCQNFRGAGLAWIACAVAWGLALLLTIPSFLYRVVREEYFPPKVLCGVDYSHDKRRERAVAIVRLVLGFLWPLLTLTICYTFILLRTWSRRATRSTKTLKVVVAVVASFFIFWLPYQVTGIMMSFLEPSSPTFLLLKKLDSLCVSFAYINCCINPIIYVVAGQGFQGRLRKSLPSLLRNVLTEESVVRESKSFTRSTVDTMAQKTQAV
Summary of the method: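 Functional antagonism read as inhibition of glucosaminidase release stimulated by C5a from RBL cells transfected with CD88 (RBL+); IC50 in µM.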

[2] = Stability in human liver microsome after 1 hr; format: ADME; conditions: liver microsomes, read-out: Stability
Summary of the method: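 Compound incubated with human liver microsomes, 1 h at 37 °C; read-out is % of parent remaining.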

Structure (SMILES) | IC50 [1] | remaining at 1 h [2]
CC(=O)N[C@@H](Cc1ccccc1)C(=O)N[C@H]1CCCNC(=O)[C@H](C2CCCCC2)NC(=O)[C@H](Cc2c[nH]c3ccccc23)NC(=O)[C@@H](CC2CCCCC2)NC(=O)[C@@H]2CCCN2C1=O (HELM PEPTIDE1{[ac].F.[Orn].P.[O=C([C@@H](CC1CCCCC1)N[*:1])[*:2]].W.[O=C([C@@H](N[*:1])C1CCCCC1)[*:2]]}$PEPTIDE1,PEPTIDE1,3:R3-7:R2$$$V2.0) | 38 nM | 
CC(=O)N[C@@H](Cc1ccccc1)C(=O)N[C@H]1CCCNC(=O)[C@H](CCCNC(N)=O)NC(=O)[C@H](Cc2c[nH]c3ccccc23)NC(=O)[C@@H](CC2CCCCC2)NC(=O)[C@@H]2CCCN2C1=O | 490 nM | 
CC(=O)N[C@@H](Cc1ccccc1)C(=O)N[C@H]1CCCNC(=O)[C@H](Cc2cccs2)NC(=O)[C@H](Cc2c[nH]c3ccccc23)NC(=O)[C@@H](CC2CCCCC2)NC(=O)[C@@H]2CCCN2C1=O (HELM PEPTIDE1{[ac].F.[Orn].P.[O=C([C@@H](CC1CCCCC1)N[*:1])[*:2]].W.[O=C([C@H](Cc1cccs1)N[*:1])[*:2]]}$PEPTIDE1,PEPTIDE1,3:R3-7:R2$$$V2.0) | 22 nM | 
CC(=O)N[C@@H](C)C(=O)N[C@H]1CCCNC(=O)[C@H](CCCN=C(N)N)NC(=O)[C@H](Cc2c[nH]c3ccccc23)NC(=O)[C@@H](CC2CCCCC2)NC(=O)[C@@H]2CCCN2C1=O (HELM PEPTIDE1{[ac].A.[Orn].P.[O=C([C@@H](CC1CCCCC1)N[*:1])[*:2]].W.R}$PEPTIDE1,PEPTIDE1,3:R3-7:R2$$$V2.0) | 23000 nM | 
CC(=O)N[C@@H](Cc1ccccc1)C(=O)N[C@H]1CCCNC(=O)[C@H](CCCCNC(=N)N)NC(=O)[C@H](Cc2c[nH]c3ccccc23)NC(=O)[C@@H](CC2CCCCC2)NC(=O)[C@@H]2CCCN2C1=O | 360 nM | 
CCCC[C@@H]1NC(=O)[C@H](Cc2c[nH]c3ccccc23)NC(=O)[C@@H](CC2CCCCC2)NC(=O)[C@@H]2CCCN2C(=O)[C@@H](NC(=O)[C@H](Cc2ccccc2)NC(C)=O)CCCNC1=O (HELM PEPTIDE1{[ac].F.[Orn].P.[O=C([C@@H](CC1CCCCC1)N[*:1])[*:2]].W.[Nle]}$PEPTIDE1,PEPTIDE1,3:R3-7:R2$$$V2.0) | 25 nM | 
CCCC[C@H](NC(=O)[C@H](Cc1c[nH]c2ccccc12)NC(=O)[C@@H](CC1CCCCC1)NC(=O)[C@@H]1CCCN1C(=O)[C@H](CCCN)NC(=O)[C@H](Cc1ccccc1)NC(C)=O)C(N)=O | 463 nM | 
CC(=O)N[C@@H](Cc1ccccc1)C(=O)N[C@@H](CCCN)C(=O)N1CCC[C@H]1C(=O)N[C@H](CCC(C)C)C(=O)N[C@@H](Cc1csc2ccccc12)C(=O)N[C@@H](Cc1ccccc1)C(N)=O | 27 nM | 1%
CC(=O)N[C@@H](Cc1ccccc1)C(=O)N[C@H]1CCCNC(=O)[C@H](Cc2cccc3ccccc23)NC(=O)[C@H](Cc2c[nH]c3ccccc23)NC(=O)[C@@H](CC2CCCCC2)NC(=O)[C@@H]2CCCN2C1=O (HELM PEPTIDE1{[ac].F.[Orn].P.[O=C([C@@H](CC1CCCCC1)N[*:1])[*:2]].W.[O=C([C@H](Cc1cccc2ccccc12)N[*:1])[*:2]]}$PEPTIDE1,PEPTIDE1,3:R3-7:R2$$$V2.0) | 51 nM | 
CCCCCCCC[C@@H]1NC(=O)[C@H](Cc2c[nH]c3ccccc23)NC(=O)[C@@H](CC2CCCCC2)NC(=O)[C@@H]2CCCN2C(=O)[C@@H](NC(=O)[C@H](Cc2ccccc2)NC(C)=O)CCCNC1=O | 300 nM | 
CC(=O)N[C@@H](Cc1ccccc1)C(=O)N[C@H]1CCCNC(=O)[C@H](CCCN)NC(=O)[C@H](Cc2c[nH]c3ccccc23)NC(=O)[C@@H](CC2CCCCC2)NC(=O)[C@@H]2CCCN2C1=O | 18 nM | 
CC(=O)N[C@@H](Cc1ccccc1)C(=O)N[C@H]1CCCNC(=O)[C@H](C)NC(=O)[C@H](Cc2c[nH]c3ccccc23)NC(=O)[C@@H](CC2CCCCC2)NC(=O)[C@@H]2CCCN2C1=O (HELM PEPTIDE1{[ac].F.[Orn].P.[O=C([C@@H](CC1CCCCC1)N[*:1])[*:2]].W.A}$PEPTIDE1,PEPTIDE1,3:R3-7:R2$$$V2.0) | 6900 nM | 
CC(=O)N[C@@H](Cc1ccccc1)C(=O)N[C@H]1CCCNC(=O)[C@H](CCCNC(=N)N)NC(=O)[C@H](Cc2c[nH]c3ccccc23)NC(=O)[C@@H](C)NC(=O)[C@@H]2CCCN2C1=O | 55000 nM | 
CC(=O)N[C@@H](Cc1ccccc1)C(=O)N[C@@H](CCCN)C(=O)N1CCC[C@H]1C(=O)N[C@H](CC1CCCCC1)C(=O)N[C@@H](Cc1c[nH]c2ccccc12)C(=O)N[C@@H](Cc1ccccc1)C(N)=O (HELM PEPTIDE1{[ac].F.[Orn].P.[O=C([C@@H](CC1CCCCC1)N[*:1])[*:2]].W.F.[am]}$$$$V2.0) | 31 nM | 34%
CC(=O)N[C@@H](Cc1ccccc1)C(=O)N[C@H]1CCCNC(=O)[C@H](CCCNC(=N)N)NC(=O)[C@H](Cc2c[nH]c3ccccc23)NC(=O)[C@@H](CC2CCCCC2)NC(=O)[C@H](C)NC1=O | 25 nM | 
CC(=O)N[C@@H](Cc1ccccc1)C(=O)N[C@H]1CCCNC(=O)[C@H](Cc2ccc3ccccc3c2)NC(=O)[C@H](Cc2c[nH]c3ccccc23)NC(=O)[C@@H](CC2CCCCC2)NC(=O)[C@@H]2CCCN2C1=O (HELM PEPTIDE1{[ac].F.[Orn].P.[O=C([C@@H](CC1CCCCC1)N[*:1])[*:2]].W.[O=C([C@H](Cc1ccc2ccccc2c1)N[*:1])[*:2]]}$PEPTIDE1,PEPTIDE1,3:R3-7:R2$$$V2.0) | 76 nM | 
CC(=O)N[C@@H](Cc1ccccc1)C(=O)N[C@@H](CCCN)C(=O)N1CCC[C@H]1C(=O)N[C@H](CCC(C)C)C(=O)N[C@@H](Cc1ccc(Cl)c(Cl)c1)C(=O)N[C@@H](Cc1ccccc1)C(N)=O | 116 nM | 49%
CC(=O)N[C@@H](Cc1ccccc1)C(=O)N[C@H]1CCCNC(=O)[C@H](CC2CCCCC2)NC(=O)[C@H](Cc2c[nH]c3ccccc23)NC(=O)[C@@H](CC2CCCCC2)NC(=O)[C@@H]2CCCN2C1=O (HELM PEPTIDE1{[ac].F.[Orn].P.[O=C([C@@H](CC1CCCCC1)N[*:1])[*:2]].W.[Cha]}$PEPTIDE1,PEPTIDE1,3:R3-7:R2$$$V2.0) | 45 nM | 
CC(=O)N[C@@H](Cc1ccccc1)C(=O)N[C@H]1CCCNC(=O)[C@H](CCC/N=C(/N)N[N+](=O)[O-])NC(=O)[C@H](Cc2c[nH]c3ccccc23)NC(=O)[C@@H](CC2CCCCC2)NC(=O)[C@@H]2CCCN2C1=O | 570 nM | 
CC(=O)N[C@@H](Cc1ccccc1)C(=O)N[C@@H](CCCN)C(=O)N1CCC[C@H]1C(=O)N[C@H](CCC(C)C)C(=O)N[C@@H](Cc1c[nH]c2ccccc12)C(=O)N[C@@H](Cc1ccccc1)C(N)=O | 63 nM | 37%
CCCC[C@H]1NC(=O)[C@H](Cc2c[nH]c3ccccc23)NC(=O)[C@@H](CC2CCCCC2)NC(=O)[C@@H]2CCCN2C(=O)[C@@H](NC(=O)[C@H](Cc2ccccc2)NC(C)=O)CCCNC1=O (HELM PEPTIDE1{[ac].F.[Orn].P.[O=C([C@@H](CC1CCCCC1)N[*:1])[*:2]].W.[CCCC[C@@H](N[*:1])C(=O)[*:2]]}$PEPTIDE1,PEPTIDE1,3:R3-7:R2$$$V2.0) | 107 nM | 
CC(=O)N[C@@H](Cc1ccccc1)C(=O)N[C@H]1CCCNC(=O)[C@H](CCCN=C(N)N)NC(=O)[C@H](C)NC(=O)[C@@H](CC2CCCCC2)NC(=O)[C@@H]2CCCN2C1=O (HELM PEPTIDE1{[ac].F.[Orn].P.[O=C([C@@H](CC1CCCCC1)N[*:1])[*:2]].A.R}$PEPTIDE1,PEPTIDE1,3:R3-7:R2$$$V2.0) | 100000 nM | 
CC(=O)N[C@@H](Cc1ccccc1)C(=O)N[C@@H](CCCN)C(=O)N1CCC[C@H]1C(=O)N[C@H](CC1CCCCC1)C(=O)N[C@@H](Cc1c[nH]c2ccccc12)C(=O)N[C@@H](CCCN=C(N)N)C(=O)O | 535 nM | 
CC(=O)N[C@@H](Cc1ccccc1)C(=O)N[C@H]1CCCNC(=O)[C@H](CC(C)C)NC(=O)[C@H](Cc2c[nH]c3ccccc23)NC(=O)[C@@H](CC2CCCCC2)NC(=O)[C@@H]2CCCN2C1=O (HELM PEPTIDE1{[ac].F.[Orn].P.[O=C([C@@H](CC1CCCCC1)N[*:1])[*:2]].W.L}$PEPTIDE1,PEPTIDE1,3:R3-7:R2$$$V2.0) | 54 nM | 
CCC[C@@H]1NC(=O)[C@H](Cc2c[nH]c3ccccc23)NC(=O)[C@@H](CC2CCCCC2)NC(=O)[C@@H]2CCCN2C(=O)[C@@H](NC(=O)[C@H](Cc2ccccc2)NC(C)=O)CCCNC1=O (HELM PEPTIDE1{[ac].F.[Orn].P.[O=C([C@@H](CC1CCCCC1)N[*:1])[*:2]].W.[Nva]}$PEPTIDE1,PEPTIDE1,3:R3-7:R2$$$V2.0) | 18 nM | 
CC(=O)N[C@@H](Cc1ccccc1)C(=O)N[C@H]1CCCNC(=O)[C@H](Cc2ccccc2)NC(=O)[C@H](Cc2c[nH]c3ccccc23)NC(=O)[C@@H](CC2CCCCC2)NC(=O)[C@@H]2CCCN2C1=O (HELM PEPTIDE1{[ac].F.[Orn].P.[O=C([C@@H](CC1CCCCC1)N[*:1])[*:2]].W.F}$PEPTIDE1,PEPTIDE1,3:R3-7:R2$$$V2.0) | 26 nM | 
CC[C@H](C)[C@@H]1NC(=O)[C@H](Cc2c[nH]c3ccccc23)NC(=O)[C@@H](CC2CCCCC2)NC(=O)[C@@H]2CCCN2C(=O)[C@@H](NC(=O)[C@H](Cc2ccccc2)NC(C)=O)CCCNC1=O | 50 nM | 
CC(=O)N[C@@H](Cc1ccccc1)C(=O)N[C@H]1CCCNC(=O)[C@H](CCC(C)C)NC(=O)[C@H](Cc2c[nH]c3ccccc23)NC(=O)[C@@H](CC2CCCCC2)NC(=O)[C@@H]2CCCN2C1=O (HELM PEPTIDE1{[ac].F.[Orn].P.[O=C([C@@H](CC1CCCCC1)N[*:1])[*:2]].W.[CC(C)CC[C@H](N[*:1])C(=O)[*:2]]}$PEPTIDE1,PEPTIDE1,3:R3-7:R2$$$V2.0) | 57 nM | 
CC(=O)N[C@@H](Cc1ccccc1)C(=O)N[C@H]1CCCNC(=O)[C@H](CCC2CCCCC2)NC(=O)[C@H](Cc2c[nH]c3ccccc23)NC(=O)[C@@H](CC2CCCCC2)NC(=O)[C@@H]2CCCN2C1=O | 146 nM | 
